The subject of data set [1] is HeLa. Kind of data set: Induction of apoptosis in human HeLa cells assessed as necrotic cells at 0.5 uM measured after 24 hrs by Annexin-V-FITC and PI staining based flow cytometry (reference value: 0.956%). It is filed as functional. The procedure, abridged: (§1)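 HeLa cells were treated 24 h, washed twice in PBS and resuspended in binding buffer. Stained with annexin V-FITC and PI for 30 min in the dark at room temperature, then analysed by flow cytometry.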
(A flow cytometer gives signals particle by particle.)

For data set [2], the system named is HeLa. Put plainly: Induction of apoptosis in human HeLa cells assessed as late apoptotic cells at 0.5 uM measured after 24 hrs by Annexin-V-FITC and PI staining based flow cytometry (reference value: 0.199%). The format is functional. The procedure, abridged: as §1
For data set [3], the system named is PC-3. Kind of data set: Anticancer activity against human PC3 cells assessed as inhibition of cell proliferation measured after 72 hrs by MTT assay. It is filed as functional, cell-based. The settings on record: PC-3, 72 h. The procedure, abridged: (§2)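 Cells (A549, PC-3, HeLa, HUVEC) grown in DMEM with 10% FBS at 37 °C, 5% CO₂. Seeded at 5 × 10⁴ cells/well and allowed 24 h to attach, then exposed 72 h to a concentration series from DMSO stocks. MTT was added for 4 h and formazan dissolved in DMSO, read at 490 nm. Survival taken relative to untreated control. IC50 by Bliss method, three repeats.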
(In general: Tetrazolium assays rely on reduction of a dye to a coloured formazan, in cell work by metabolically active cells.)

Data set [4] concerns HeLa. Put plainly: Inhibition of IDO1 expression in hIFNgamma-stimulated human HeLa cells at 0.5 uM measured after 24 hrs by western blot assay. It is filed as functional. The procedure, abridged:
(§3)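 HeLa cells were treated 24 h at 37 °C and lysed in buffer containing PMSF. Protein quantified by BCA, equal amounts separated by SDS-PAGE and transferred to nitrocellulose. Blocked in 5% milk, primary antibodies overnight at 4 °C, peroxidase secondary 2 h at 25 °C. Detection by chemiluminescence, β-actin as loading control.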

For data set [5], the system named is HeLa. Kind of data set: Antitumor activity against human HeLa cells xenografted in BALB/c mouse assessed as inhibition of tumor volume at 30 mg/kg/day, iv administered for 21 days by caliper analysis. It is filed as functional. The settings on record: 504 h, time 21 day. The procedure, abridged: (§4)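 Male BALB/c nude mice, five weeks old, 18-22 g. Inoculated subcutaneously in the right armpit with 1 × 10⁷ HeLa cells/0.1 mL. At 120-150 mm³, randomized to four groups of five. Once-daily tail-vein injection for 21 days in Tween 80/physiological saline; controls received saline. Tumor volume measured every 2 days by caliper, V = AB²/2.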
(In general: In xenograft studies the graft and the host belong to different species.)

For data set [6], the system named is HeLa. Put plainly: Induction of apoptosis in human HeLa cells assessed as upregulation of PARP protein expression at 0.5 uM measured after 24 hrs by western blot analysis. It is filed as functional, cell-based. The procedure, abridged:
as §3

Data set [7] in a line: Antitumor immunity against IFN-gamma stimulated human HeLa cells co-cultured with PHA-M-stimulated human PBMC cells assessed as induction of CD3+ T cell proliferation at 0.1 uM preincubated for 2 days measured after co-culturing with PBMC for 6 days by flow cytometry (reference value: 6 to 6.2%). The settings on record: time 8 day. The format is functional.
For data set [8], the system named is HeLa. Put plainly: Induction of apoptosis in human HeLa cells assessed as cell membrane integrity loss, chromatin condensation and apoptotic body formation by measuring strengthened orange fluorescence intensity at 0.5 uM measured after 24 hrs by AO/EB dual staining based fluorescence microscopy. It is filed as functional.
The nature of data set [9]: Toxicity in BALB/c nude mouse transfected with human HeLa cells assessed as liver damage at 30 mg/kg/day, iv for 21 days by H&E staining based immunohistochemistry. The note with it: in vivo, 504 h, time 21 day. The format is organism-based. The procedure, abridged: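 HeLa xenografts were grown s.c. in male BALB/c nude mice, which received i.v. tail-vein doses once daily for 21 days in Tween 80/saline vehicle, with saline controls. After 3 weeks the mice were sacrificed. Organs from one mouse per group were fixed in 4% paraformaldehyde, paraffin-embedded and sectioned. Sections were dewaxed, stained with Harris hematoxylin and eosin-phloxine, and examined microscopically for histopathologic changes.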

The nature of data set [10]: Toxicity in BALB/c nude mouse transfected with human HeLa cells assessed as kidney damage at 15 mg/kg/day, iv for 21 days by H&E staining based immunohistochemistry. The note with it: in vivo, 504 h, time 21 day. It is filed as organism-based. The procedure, abridged:
(§5)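 After 3 weeks of daily iv dosing of HeLa-xenografted nude mice, organs were taken from one mouse per group. Fixed in 4% paraformaldehyde, paraffin-embedded and sectioned. Stained with Harris hematoxylin and eosin-phloxine, then examined microscopically for histopathology.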

Data set [11] concerns HeLa. Put plainly: Antitumor activity against human HeLa cells xenografted in iv dosed BALB/c mouse assessed as inhibition of tumor growth administered once daily for 21 days by caliper analysis. It is filed as functional, organism-based. The settings on record: dose 15-30 mg/kg/day, time 21.0 day. The procedure, abridged:
as §4

The subject of data set [12] is HeLa. Put plainly: Induction of cell cycle arrest in human HeLa cells assessed as accumulation at G2/M phase at 0.5 uM measured after 24 hrs by propidium iodide/RNAse staining based flow cytometry (reference value: 10.7%). The format is functional.
A short description of data set [13]: Toxicity in BALB/c nude mouse […] with human HeLa cells assessed as body weight changes at 15 mg/kg/day, iv for 21 days. The format is organism-based. The settings on record: in vivo, 504 h, time 21 day.
Data set [14] in a line: Toxicity in BALB/c nude mouse transfected with human HeLa cells assessed as heart damage at 15 mg/kg/day, iv for 21 days by H&E staining based immunohistochemistry. It is filed as organism-based. The note with it: in vivo, 504 h, time 21 day. The procedure, abridged:
as §5

Data set [15] relates to HeLa. Kind of data set: Potency index, ratio of CA-4 IC50 to test compound IC50 for anticancer activity against human HeLa cells after 72 hrs by MTT assay. It is filed as functional.
Data set [16] deals with HeLa. Kind of data set: Induction of apoptosis in human HeLa cells assessed as viable cells at 0.5 uM measured after 24 hrs by Annexin-V-FITC and PI staining based flow cytometry (reference value: 96.3%). It is filed as functional. The settings on record: read-out: Activity. The procedure, abridged: as §1
Data set [17] is described as follows: Toxicity in BALB/c nude mouse transfected with human HeLa cells assessed as spleen damage at 15 mg/kg/day, iv for 21 days by H&E staining based immunohistochemistry. It is filed as organism-based. The note with it: in vivo, 504 h, time 21 day. The procedure, abridged: as §5
Data set [18] concerns HeLa. Kind of data set: Inhibition of IDO1 expression in hIFNgamma-stimulated human HeLa cells assessed as decrease in kynurenine production at 0.1 uM measured after 48 hrs by reverse-phase HPLC analysis. It is filed as functional. The procedure, abridged:
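HeLa cells were given fresh L-tryptophan-containing medium with hIFN-γ (25 ng/mL) plus compound for 48 h. Collected cells were treated with 20% trichloroacetic acid and centrifuged. Supernatant analysed by reversed-phase HPLC (ODS column, acetonitrile/water, 1.0 mL/min, […]).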

Data set [19] relates to HeLa. Kind of data set: Anticancer activity against human HeLa cells assessed as inhibition of cell proliferation measured after 72 hrs by MTT assay. The format is functional, cell-based. The procedure, abridged:
as §2

Data set [20] relates to HeLa. Put plainly: Induction of apoptosis in human HeLa cells assessed as mitochondrial membrane potential dissipation by measuring increase in green fluorescence intensity at 0.5 uM incubated for 24 hrs by JC-1 staining based fluorescence microscopic analysis. The format is functional, cell-based.
Data set [21] relates to HeLa. Put plainly: Induction of intracellular reactive oxygen species generation in human HeLa cells at 0.5 uM measured after 24 hrs by DCFH-DA staining based flow cytometry relative to CA-4. It is filed as functional.
Data set [22] relates to HeLa. Kind of data set: Induction of apoptosis in human HeLa cells assessed as early apoptotic cells at 0.5 uM measured after 24 hrs by Annexin-V-FITC and PI staining based flow cytometry (reference value: 2.58%). It is filed as functional. The procedure, abridged:
as §1

Each structure is given as a SMILES string. Activity calls are given as the source filed them. The rule behind the calls is not given here.

For the compound `COc1ccc(/C=C\c2cc(OC)c(OC)c(OC)c2)cc1OC(=O)c1cccc(Cn2cc(CCOC(=O)[C@H](N)Cc3cn(C)c4ccccc34)nn2)c1`, the Activity is 0.637% in [1]; 11% in [2]; 40.3% in data set [7]; “Non-Toxic” in [9]; “Non-Toxic” in data set [10]; “Dose-dependent effect” in data set [11]. Besides, the Activity is 76.27% in data set [12]; “Non-Toxic” in data set [13]; “Non-Toxic” in data set [14]; “Non-Toxic” in [17]; 41.1% in data set [22]. Besides, the concentration for half-maximal inhibition (IC50) – broadly, the point on the concentration scale where inhibition reaches its midpoint – in [3] is 460 nM; in [19], 70 nM. The inhibition result in [4] and in [18] was “Active” each time. Further, the inhibition in vivo – broadly, the share of the control response that was lost under treatment – at 30 mg/kg/day in data set [5] amounted to 65.8%. For the same compound, the result in [6], in [8] and in data set [20] was Active. Besides, the figures for the “fold change (FC)” value in [15] and in [21] were 3 and 2.3, respectively. Moreover, the viability at 0.5 µM in [16] is 47.3%.

Values taken from ChEMBL document CHEMBL4680166, “Dual-functional conjugates improving cancer immunochemotherapy by inhibiting tubulin polymerization and indoleamine-2,3-dioxygenase” (Eur J Med Chem, 2020).
